# Bioassay records: PubChem, several laboratories
# The list is not random: actives were taken first. Their share in the collection is about 1.9%.
# MIN6 prolif: inducers of beta-cell replication in MIN6 cells; MIN6 cells proliferation, ATPlite luminescence, 48 h; cells starved in 0.2% serum; 100% = growth in 10% serum; proliferation, % at 10 µM; 330,000 tested, 0.29% active; AID 2380;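 active means compounds whose signal lies at least 3.5 SD above the mean of all wells on their plate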;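 further: 0% = DMSO-treated cells in low-serum medium and 100% = 10% serum control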
# CR mimetic SO: caloric restriction mimetics inhibiting age-related superoxide in yeast; 330,000 tested, 0.18% active; S. cerevisiae aged cells, superoxide DHE fluorescence; active compounds read low; superoxide response (% of plate mean), % at 10 µM;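 active means superoxide response under a set limit, about three screen SD below normal, cut at about 65% in these data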;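 further: yeast aged for seven days with compound at 30 °C before DHE staining; 100% = average MFI of all compound-treated wells on the plate with controls excluded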
# Rev-erbA mod: modulates human Rev-erb alpha binding to DNA. 370,000 tested, 0.79% active. P20393. Rev-erbα–FITC-DNA binding, fluorescence polarization, 90 min. AID 1259318. activity, % at 10 µM;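 active means activity above about 14%, limit read from the data; passing the limit was not always enough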;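 further: 0% = DMSO wells with 35 nM protein and 100% = DMSO wells with 750 nM protein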
# Target sequence (P20393 whole entry, looked up): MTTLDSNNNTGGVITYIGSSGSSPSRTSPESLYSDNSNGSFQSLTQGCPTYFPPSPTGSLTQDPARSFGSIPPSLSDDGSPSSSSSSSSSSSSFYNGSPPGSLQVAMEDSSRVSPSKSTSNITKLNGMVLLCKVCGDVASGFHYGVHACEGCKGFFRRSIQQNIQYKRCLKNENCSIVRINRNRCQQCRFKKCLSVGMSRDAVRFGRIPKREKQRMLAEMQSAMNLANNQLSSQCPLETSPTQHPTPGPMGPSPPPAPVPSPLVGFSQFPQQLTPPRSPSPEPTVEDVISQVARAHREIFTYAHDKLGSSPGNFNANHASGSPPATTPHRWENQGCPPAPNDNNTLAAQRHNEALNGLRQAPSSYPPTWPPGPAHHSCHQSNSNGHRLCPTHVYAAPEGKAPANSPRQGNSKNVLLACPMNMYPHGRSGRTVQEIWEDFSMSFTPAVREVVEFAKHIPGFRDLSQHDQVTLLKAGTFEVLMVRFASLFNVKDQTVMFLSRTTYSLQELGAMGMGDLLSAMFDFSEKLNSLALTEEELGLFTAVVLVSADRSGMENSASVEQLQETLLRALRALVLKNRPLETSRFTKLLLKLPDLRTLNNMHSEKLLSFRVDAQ
# UCH37 inh: human UCH37 deubiquitinating enzyme inhibition; purified proteasome/UCH37, Ub-AMC cleavage fluorescence; inhibition, % (test concentration not listed); 330,000 tested, 0.33% active; AID 588478;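 active means mean inhibition over replicate wells above about 20%, limit read from the data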;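 further: 0% = compound-free wells with enzyme and 100% = wells lacking proteasome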
#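 assay system = human UCH37 enzyme supplied as purified proteasome complex | amount = proteasome at 0.15 nM in the dispensed enzyme solution | schedule = 30 min compound-proteasome preincubation then 25 min substrate reaction, room temperature | measured by = fluorescence, ex 355 nm, em 460 nm | benchmarks = no-proteasome wells (full inhibition) and compound-free wells (no inhibition)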
# PG9 Ab binder: binds the HIV-1 gp120 antibody PG9. TR-FRET gp120-PG9 antibody binding. inhibition, % at 6.7 µM. 360,000 tested, 0.43% active; in the data active means inhibition above about 8.5%
# Rce1 inhib: blocks yeast Ras-converting enzyme | AID 2563 | calls only | yeast membranes, quenched prenylated peptide cleavage fluorescence | 290,000 tested, 0.27% active | Q03530;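 active means fall in fluorescence gain of 50% or more versus controls, with final raw signal at or below 3038400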;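 further: plate controls were neutral control wells for no effect and wells lacking membranes for full effect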
# Rev-erbA confirm: confirmation of modulators of human Rev-erb alpha DNA binding | AID 1259319 | Rev-erb alpha FITC-DNA binding, fluorescence polarization, 90 min | 3,000 tested, 61% active | shares compounds with Rev-erbA mod | activation, % at 25 µM;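 active means activation at or above a set limit, or at least 3 SD above the negative control mean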;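 further: 0% = 35 nM protein with DMSO and 100% = 750 nM protein high control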
# RORg counter: RORgamma DNA-binding activity, dose-response counter-screen; shares compounds with Rev-erbA mod; purified RORgamma protein-FITC-DNA binding, fluorescence polarization; IC50, µM; 910 tested, 8% active; AID 1259320;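 active means Compounds whose fitted half-maximal concentration for disrupting protein-DNA binding is below 10 micromolar; the record names Rev-erb in its text, so the target is in doubt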
# The depositor's hits bear a star; i = inactive; / = no result shown; + = active, no number.
SMILES,MIN6 prolif,CR mimetic SO,Rev-erbA mod,UCH37 inh,PG9 Ab binder,Rce1 inhib,Rev-erbA confirm,others
CC(CC(=O)Nc1ccc2c(c1)OCO2)=NNC(=O)C(c1ccccc1)c1ccccc1,/,/,/,1,/,/,/,
CC1(C)CC2CC(C)(CN2C(=O)c2cc(-c3ccccc3)on2)C1 (stereo not given),-6,106,29*,3,-1,i,-3,
CCCn1c(NC(=O)c2ccc(F)cc2)nc2ccccc21,-1,91,26*,/,3,i,0,
COc1ccc(O)c(C=NNC(=S)NCCc2ccccc2)c1,/,/,/,-35,/,/,/,
CCOC(=O)c1cc(-c2ccccc2)sc1NC(=O)CN1C(=O)NC(CC)(c2ccccc2)C1=O (stereo not given),-5,104,47*,-32,7,i,31*,
CC(=O)c1ccc(N2CCN(c3ccc(C(F)(F)F)cn3)CC2)cc1,/,104,37*,-1,1,i,29*,
O=C1NC(=O)c2c(Br)c(Br)c(Br)c(Br)c21,/,/,395*,2,3,/,442*,RORg counter=7.5*
Cc1ccc(C)c(N2CCN(c3ccc4cc(S(=O)(=O)N5CCCCC5)ccc4n3)CC2)c1,-5,131,12,-469,1,i,/,
COc1cc(C=NNc2ccccc2[N+](=O)[O-])ccc1OC(=O)c1ccccc1F,/,/,/,10,/,/,/,
CCOc1cccc2sc(Nc3nc4ccc(NC(C)=O)cc4s3)nc12,-3,99,49*,-458,8,i,16,
CCCn1c(NC(=O)c2ccc(Br)cc2)nc2ccccc21,-1,99,32*,-166,-1,i,22*,
COc1ccccc1NC(=O)c1cnc(SCC(=O)NCCc2ccccc2)n(C)c1=O,-3,99,14*,-90,2,i,32*,RORg counter=i
Cc1ccsc1C=NNc1nc2ccccc2[nH]1,/,/,/,1,/,/,/,
O=C(NCc1ccccc1)c1cnc(Cc2c[nH]c3ccccc23)c(I)c1,/,/,2,/,-2,/,/,
Cc1cc(C=NNC(=O)c2ccc(CN3CCOCC3)cc2)c(C)n1-c1ccccc1,/,/,/,1,/,/,/,
OCC(O)C=NNc1nc(N2CCCCC2)nc(N2CCCCC2)n1 (stereo not given),/,/,/,4,/,/,/,
COc1ccc(/C(O)=C2/C(=O)C(=O)N(CC3CCCO3)C2c2cccc(OC)c2)cc1 (stereo not given),-1,109,-1,9,2,i,/,
COc1cc(C=NNC(=O)c2cccc(NC(=O)c3ccccc3)c2)ccc1O,/,/,/,1,/,/,/,
CC(C)N(C(=O)CON=Cc1cccc([N+](=O)[O-])c1)C(C)C,/,/,/,2,/,/,/,
Cc1ccc(-n2ncc3c(=O)[nH]c(SCC(=O)N4CC(=O)Nc5ccccc54)nc32)cc1,-5,100,5,1,0,/,/,
NS(=O)(=O)c1ccc(CCNC(=O)c2ccc(Cn3c(=O)[nH]c4ccccc4c3=O)cc2)cc1,-2,81,19*,2,8,i,1,
COc1ccc(CNC(=O)c2cc3cc(OC)ccc3oc2=O)cc1,-4,106,1,-73,-1,i,/,
CSc1ccc(C=NN2CCN(Cc3ccc(Cl)cc3)CC2)cc1,/,/,/,4,/,/,/,
COc1ccc(NC(C)C(=O)NN=Cc2ccc([N+](=O)[O-])s2)cc1 (stereo not given),/,/,/,10,/,/,/,
Cc1ccc(NC(=O)c2sc(Cl)nc2-c2ccccc2)cc1C,-4,92,53*,0,3,i,38*,RORg counter=>40
SMILES,MIN6 prolif,CR mimetic SO,Rev-erbA mod,UCH37 inh,PG9 Ab binder,Rce1 inhib,Rev-erbA confirm,others
COc1ccc(C=NNC(=O)COc2ccccc2)c(C(=O)O)c1OC,/,/,/,3,/,/,/,
COc1ccc(NC(=O)c2ccc3nc(C)sc3c2)cc1,0,97,3,6,-1,i,/,
C=C(C)CSc1nc(N)c(C#N)c(-c2ccc(C)cc2)c1C#N,-2,109,24*,-2,-2,i,18*,
COc1ccc(C(=O)NN=Cc2ccccc2C(=O)O)cc1OC,/,/,/,3,/,/,/,
COc1cc2c3nnc(-c4ccccc4)c-3cn(Cc3ccc(F)cc3)c2cc1OC,-6,146,23*,-99,0,i,0,
CCCCCC[n+]1ccccc1/C=C/c1ccc(N(C)C)cc1,/,/,34*,/,-11,/,37*,RORg counter=i
N#CCCN(CCC#N)S(=O)(=O)c1ccc(C(=O)Nc2nnc(C3=COCCO3)o2)cc1,-2,88,0,5,-2,i,/,
C=C(C)Cc1c(C)c(C#N)c2nc3ccccc3n2c1N1CCCCC1,-1,90,25*,-206,-1,i,4,
CC(=NNC(=O)CC#N)c1cc2ccccc2oc1=O,/,/,/,6,/,/,/,
CCOC(=O)c1c(NC(=O)c2cc3n(n2)C(C(F)(F)F)CC(c2ccccc2)N3)sc(C)c1C (stereo not given),0,98,36*,-256,-2,i,6,
CC(=NNC(=O)CNc1cccc(Cl)c1C)C1CC1,/,/,/,1,/,/,/,
CCOc1ccc(C(=O)Nc2cc(C)c3c(=O)oc4ccccc4c3n2)cc1,4,95,55*,-4,0,i,18*,
O=C(COc1ccc(Cl)cc1)Nc1cccc(-c2ccc(N3CCOCC3)nn2)c1,-5,98,20*,1,5,i,12,
CCn1nc(NC(=O)CC(C)C)c2cc3cccc(C)c3nc21,-3,97,24*,-472,1,i,-2,
Cc1ccc(-n2nccc2-c2nn(-c3cccc(C(F)(F)F)c3)c(=O)n(C)c2=O)cc1,0,81,33*,-7,-1,i,10,
CCC(CO)Oc1cc(NCc2ccc(C(C)(C)C)cc2)c2ncn(C(C)C)c2c1 (stereo not given),-6,115,5,7,-1,/,/,
COc1ccc(-n2nc(C(=O)NCC(=O)N3CCN(c4ccccc4F)CC3)c3ccccc3c2=O)cc1,0,97,25*,-81,5,i,-8,
O=c1c2ccc(F)cc2nc2sc(Nc3ccc4c(c3)CCC4)nn12,/,/,74*,/,/,/,2,
COc1ccc(OC)c(-c2csc(NC(=O)c3ccc4c(c3)OCO4)n2)c1,-3,85,49*,-19,-2,i,51*,RORg counter=i
C=CCSc1ncnc2c1oc1nc3c(cc12)COC(C)(C)C3,4,103,-5,1,1,i,/,
Nc1nnn(CC(=O)NN=Cc2ccco2)n1,/,/,/,0,/,/,/,
O=C(CSc1nnnn1-c1ccccc1)Nc1nsc(-c2ccc(Cl)cc2)n1,-3,112,26*,0,8,i,43*,
CCN(CC)C(=O)CSC1=C(C#N)C(c2cccs2)C=C(C)N1 (stereo not given),-3,96,56*,1,-1,i,42*,RORg counter=>40
